Data published in ChEMBL document CHEMBL3621107, “Ring fusion strategy for synthesis and lead optimization of sulfur-substituted anthra[1,2-c][1,2,5]thiadiazole-6,11-dione derivatives as promising scaffold of antitumor agents” (Eur J Med Chem, 2015).

What was measured:
Format in all cases: functional
[1] = Cytotoxicity against human prostate cancer cells assessed as growth inhibition after 48 hrs by SRB assay; conditions: Cancer cell lines
In short: (§1)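 Values come from the NCI-60 five-dose panel (0.01–100 µM). The subpanel MID is the mean GI50 over the lines of that tumour subpanel. The selectivity ratio is the full-panel MID divided by the subpanel MID; 3–6 is rated moderate and >6 high.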

SW-620 = assay: Cytotoxicity against human SW620 cells after 48 hrs by SRB assay; conditions: SW-620, 48 h
In short: (§2)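 NCI-60 five-dose study run by NCI DTP at 0.01, 0.1, 1, 10 and 100 µM. Percentage growth at each level was plotted against log10 concentration for each line, and GI50, TGI and LC50 were read from the dose-response curves.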

NCI-H460 = assay: Cytotoxicity against human NCI-H460 cells after 48 hrs by SRB assay; conditions: NCI-H460, 48 h
In short: (§3)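 Second-stage NCI-60 panel run by the NCI Developmental Therapeutics Program, covering nine tumour subpanels. Five concentrations were tested: 0.01, 0.1, 1, 10 and 100 μM. Percentage growth at each level was plotted against log10 drug concentration. GI50, TGI and LC50 were read from these dose-response curves. Subpanel MID values were divided into the full-panel MID to give selectivity ratios.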

HCC 2998 = assay: Cytotoxicity against human HCC2998 cells after 48 hrs by SRB assay; conditions: HCC 2998, 48 h
In short: (§4)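 NCI-60 human tumour cell panel screen, second stage, run by the NCI Developmental Therapeutics Program. Compounds were tested at five concentrations (0.01, 0.1, 1, 10 and 100 μM). Percentage growth was plotted against log10 concentration for each cell line. GI50, TGI and LC50 were taken from these dose-response curves.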

UACC-62 = assay: Cytotoxicity against human UACC62 cells after 48 hrs by SRB assay; conditions: UACC-62, 48 h; in short: as §2
K562 = assay: Cytotoxicity against human K562 cells after 48 hrs by SRB assay; conditions: K562, 48 h; in short: as §4
M14 = assay: Cytotoxicity against human M14 cells after 48 hrs by SRB assay; conditions: M14, 48 h; in short: as §4
RXF 393 = assay: Cytotoxicity against human RXF393 cells after 48 hrs by SRB assay; conditions: RXF 393, 48 h; in short: as §3
NCI-H23 = assay: Cytotoxicity against human NCI-H23 cells after 48 hrs by SRB assay; conditions: NCI-H23, 48 h; in short: as §3
MCF7 = assay: Cytotoxicity against human MCF7 cells after 48 hrs by SRB assay; conditions: MCF7, 48 h; in short: as §4
NCI-H522 = assay: Cytotoxicity against human NCI-H522 cells after 48 hrs by SRB assay; conditions: NCI-H522, 48 h; in short: as §3
CCRF-CEM = assay: Cytotoxicity against human CCRF-CEM cells after 48 hrs by SRB assay; in short: as §4
BT-549 = assay: Cytotoxicity against human BT549 cells after 48 hrs by SRB assay; conditions: BT-549, 48 h; in short: as §4
[2] = Cytotoxicity against human colon cancer cells assessed as growth inhibition after 48 hrs by SRB assay; conditions: Cancer cell lines; in short: as §1
SN12C = assay: Cytotoxicity against human SN12C cells after 48 hrs by SRB assay; conditions: for CC50: read-out: LC50 (the source's name); in short: as §3
[3] = Cytotoxicity against human non-small cell lung cancer cells assessed as growth inhibition after 48 hrs by SRB assay; conditions: Cancer cell lines; in short: as §1
SK-MEL-5 = assay: Cytotoxicity against human SK-MEL-5 cells after 48 hrs by SRB assay; conditions: SK-MEL-5, 48 h; in short: as §3
HCT-15 = assay: Cytotoxicity against human HCT15 cells after 48 hrs by SRB assay; conditions: HCT-15, 48 h; in short: as §4
U-251 = assay: Cytotoxicity against human U251 cells after 48 hrs by SRB assay; conditions: U-251, 48 h; in short: as §2
LOX IMVI = assay: Cytotoxicity against human LOXIMVI cells after 48 hrs by SRB assay; conditions: for CC50: read-out: LC50 (the source's name); in short: as §4
A549 = assay: Cytotoxicity against human A549 cells after 48 hrs by SRB assay; conditions: A549, 48 h; in short: as §4
[4] = Cytotoxicity against human breast cancer cells assessed as growth inhibition after 48 hrs by SRB assay; conditions: Cancer cell lines; in short: as §1
Malme-3M = assay: Cytotoxicity against human MALME-3M cells after 48 hrs by SRB assay; in short: as §4
[5] = Cytotoxicity against human EKVX cells after 48 hrs by SRB assay; in short: as §4
[6] = Cytotoxicity against human Hs578T cells after 48 hrs by SRB assay; conditions: Hs-578T; in short: as §4
MDA-MB-231 = assay: Cytotoxicity against human MDA-MB-231 cells after 48 hrs by SRB assay; conditions: MDA-MB-231, 48 h; in short: as §3
UO-31 = assay: Cytotoxicity against human UO31 cells after 48 hrs by SRB assay; conditions: UO-31, 48 h; in short: as §2
MDA-MB-468 = assay: Cytotoxicity against human MDA-MB-468 cells after 48 hrs by SRB assay; conditions: MDA-MB-468, 48 h; in short: as §3
SR = assay: Cytotoxicity against human SR cells after 48 hrs by SRB assay; in short: as §2
[7] = Cytotoxicity against human renal cancer cells assessed as growth inhibition after 48 hrs by SRB assay; conditions: Cancer cell lines; in short: as §1
[8] = Cytotoxicity against human leukemia cells assessed as growth inhibition after 48 hrs by SRB assay; conditions: Leukemia cell; in short: as §1
ACHN = assay: Cytotoxicity against human ACHN cells after 48 hrs by SRB assay; in short: as §4

O=C1c2ccccc2C(=O)c2c1cc(SCc1ccccc1)c1nsnc21
GI50 [1]: 10.5 µM
GI50 (SW-620): 9.99 µM
LC50 (50% lethal concentration) (SW-620): 35.1 µM
TGI (SW-620): 18.7 µM
GI50 (NCI-H460): > 50 µM
LC50 (concentration killing 50% of cells) (NCI-H460): 32.8 µM
TGI (NCI-H460): 16.8 µM
GI50 (HCC 2998): > 50 µM
LC50 (HCC 2998): > 50 µM
TGI (HCC 2998): > 50 µM
GI50 (UACC-62): 8.22 µM
LC50 (UACC-62): 33.7 µM
TGI (UACC-62): 18.6 µM
GI50 (K562): 1.47 µM
LC50 (K562): > 50 µM
TGI (K562): 6.5 µM
GI50 (M14): 26 µM
LC50 (M14): > 50 µM
TGI (M14): > 50 µM
GI50 (RXF 393): 7.2 µM
LC50 (concentration killing 50% of cells) (RXF 393): 27.4 µM
TGI (RXF 393): 14 µM
GI50 (NCI-H23): 8.25 µM
LC50 (NCI-H23): > 50 µM
TGI (NCI-H23): > 50 µM
GI50 (MCF7): 8.33 µM
LC50 (concentration killing 50% of cells) (MCF7): 34.7 µM
TGI (MCF7): 17 µM
GI50 (NCI-H522): 8.64 µM
LC50 (concentration giving 50% net cell kill) (NCI-H522): > 50 µM
TGI (NCI-H522): > 50 µM
GI50 (CCRF-CEM): 1.3 µM
LC50 (CCRF-CEM): > 50 µM
TGI (CCRF-CEM): 5.06 µM
GI50 (BT-549): 15.2 µM
LC50 (BT-549): > 50 µM
TGI (BT-549): 28.4 µM
GI50 [2]: 16.1 µM
GI50 (SN12C): 7.16 µM
TGI (SN12C): 14.5 µM
CC50 (SN12C): 29.3 µM
GI50 [3]: 9.57 µM
GI50 (SK-MEL-5): 7.17 µM
LC50 (SK-MEL-5): 49.8 µM
TGI (SK-MEL-5): 21.2 µM
GI50 (HCT-15): 8.27 µM
LC50 (HCT-15): 35.3 µM
TGI (HCT-15): 17.1 µM
GI50 (U-251): 6.46 µM
LC50 (U-251): 30.3 µM
TGI (U-251): 14 µM
GI50 (LOX IMVI): 5.68 µM
TGI (LOX IMVI): 12.8 µM
CC50 (LOX IMVI): 29.1 µM
GI50 (A549): > 50 µM
LC50 (concentration killing 50% of cells) (A549): > 50 µM
TGI (A549): > 50 µM
GI50 [4]: 8 µM
GI50 (Malme-3M): 11 µM
LC50 (Malme-3M): 44.6 µM
TGI (Malme-3M): 22.2 µM
GI50 [5]: 14.2 µM
LC50 [5]: > 50 µM
TGI [5]: 26.3 µM
GI50 [6]: 17.3 µM
LC50 [6]: > 50 µM
TGI [6]: > 50 µM
GI50 (MDA-MB-231): 5.14 µM
LC50 (concentration killing 50% of cells) (MDA-MB-231): 34.8 µM
TGI (MDA-MB-231): 13.4 µM
GI50 (UO-31): 7.83 µM
LC50 (UO-31): 43.5 µM
TGI (UO-31): 18.5 µM
GI50 (MDA-MB-468): 0.89 µM
LC50 (MDA-MB-468): 4.21 µM
TGI (MDA-MB-468): 1.93 µM
GI50 (SR): 1.99 µM
LC50 (SR): > 50 µM
TGI (SR): 13.1 µM
GI50 [7]: 12.7 µM
GI50 [8]: 2.67 µM

CC(C)Sc1cc2c(c3nsnc13)C(=O)c1ccccc1C2=O
GI50 [1]: 0.85 µM
GI50 (SW-620): 0.43 µM
LC50 (50% lethal concentration) (SW-620): 11.7 µM
TGI (SW-620): 2.21 µM
GI50 (NCI-H460): 2.02 µM
LC50 (concentration killing 50% of cells) (NCI-H460): 40.5 µM
TGI (NCI-H460): 8.33 µM
GI50 (HCC 2998): 3.46 µM
LC50 (HCC 2998): 34.9 µM
TGI (HCC 2998): 11.1 µM
GI50 (UACC-62): 1.35 µM
LC50 (UACC-62): 5.26 µM
TGI (UACC-62): 2.67 µM
GI50 (K562): 0.26 µM
LC50 (K562): 14.3 µM
TGI (K562): 1.35 µM
GI50 (M14): 1.54 µM
LC50 (M14): 6.53 µM
TGI (M14): 3.18 µM
GI50 (RXF 393): 1.77 µM
LC50 (concentration killing 50% of cells) (RXF 393): 16.9 µM
TGI (RXF 393): 4.83 µM
GI50 (NCI-H23): 0.56 µM
LC50 (NCI-H23): 8.48 µM
TGI (NCI-H23): 2.58 µM
GI50 (MCF7): 1.71 µM
LC50 (concentration killing 50% of cells) (MCF7): 8.42 µM
TGI (MCF7): 3.8 µM
GI50 (NCI-H522): 2.38 µM
LC50 (concentration giving 50% net cell kill) (NCI-H522): 9.96 µM
TGI (NCI-H522): 4.87 µM
LC50 (CCRF-CEM): > 100 µM
TGI (CCRF-CEM): 0.58 µM
GI50 (BT-549): 2.19 µM
LC50 (BT-549): 29.8 µM
TGI (BT-549): 8.38 µM
GI50 [2]: 4.94 µM
GI50 (SN12C): 0.66 µM
TGI (SN12C): 2.41 µM
CC50 (SN12C): 7.09 µM
GI50 [3]: 1.81 µM
GI50 (SK-MEL-5): 1.29 µM
LC50 (SK-MEL-5): 5.23 µM
TGI (SK-MEL-5): 2.6 µM
GI50 (HCT-15): 1.69 µM
LC50 (HCT-15): 40.4 µM
TGI (HCT-15): 6.91 µM
GI50 (U-251): 1.48 µM
LC50 (U-251): 6.75 µM
TGI (U-251): 3.16 µM
GI50 (LOX IMVI): 0.34 µM
TGI (LOX IMVI): 1.31 µM
CC50 (LOX IMVI): 4.73 µM
GI50 (A549): 2.43 µM
LC50 (concentration killing 50% of cells) (A549): 51.4 µM
TGI (A549): 7.94 µM
GI50 [4]: 1.09 µM
GI50 (Malme-3M): 1.12 µM
LC50 (Malme-3M): 5.03 µM
TGI (Malme-3M): 2.38 µM
GI50 [6]: 1.62 µM
LC50 [6]: > 100 µM
TGI [6]: 6.27 µM
GI50 (MDA-MB-231): 0.29 µM
LC50 (concentration killing 50% of cells) (MDA-MB-231): 4.9 µM
TGI (MDA-MB-231): 1.41 µM
GI50 (UO-31): 1.16 µM
LC50 (UO-31): 11.9 µM
TGI (UO-31): 3.56 µM
GI50 (MDA-MB-468): 0.37 µM
LC50 (MDA-MB-468): 4.39 µM
TGI (MDA-MB-468): 1.42 µM
GI50 (SR): 0.31 µM
LC50 (SR): 7.46 µM
TGI (SR): 1.19 µM
GI50 [7]: 1.58 µM
GI50 [8]: 0.25 µM
GI50 (ACHN): 1.25 µM
LC50 (ACHN): 8.5 µM
TGI (ACHN): 3.26 µM
